One data set has as its target Vasopressin V2 receptor (Homo sapiens, UniProt P30518). Nature of the data set: Antagonist activity at human cloned vasopressin V2 receptor by cell based beta lactamase assay. It counts as functional.
For data set [1], the system named is Rattus norvegicus. Nature of the data set: Volume of distribution in rat at 0.5 mg/kg, po. It counts as ADME, organism-based. Also noted: dose 0.5 mg/kg, route oral. The settings on record: in vivo.
Another data set concerns the target T1, Oxytocin receptor (Homo sapiens, UniProt P30559).
T1 sequence (P30559 whole entry): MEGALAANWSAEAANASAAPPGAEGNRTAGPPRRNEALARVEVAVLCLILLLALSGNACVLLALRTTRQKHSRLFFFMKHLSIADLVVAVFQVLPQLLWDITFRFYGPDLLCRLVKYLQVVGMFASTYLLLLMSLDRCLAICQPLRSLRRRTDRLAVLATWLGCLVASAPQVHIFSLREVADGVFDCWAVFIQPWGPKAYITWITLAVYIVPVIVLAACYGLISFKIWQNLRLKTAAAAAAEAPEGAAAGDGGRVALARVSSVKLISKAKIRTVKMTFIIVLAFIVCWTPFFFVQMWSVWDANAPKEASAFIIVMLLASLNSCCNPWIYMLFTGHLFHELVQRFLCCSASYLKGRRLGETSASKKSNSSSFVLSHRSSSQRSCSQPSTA
Nature of the data set: Antagonist activity at human cloned oxytocin receptor by cell based beta lactamase assay. It counts as functional.

A further data set concerns Liver microsomes. Kind of data set: Intrinsic clearance in human liver microsomes. Type of data set: ADME, Microsome. (In general: Liver microsomes are vesicles of endoplasmic reticulum, rich in cytochrome P450 enzymes.)
In another data set the target is Vasopressin V1a receptor (Homo sapiens, UniProt P37288). Kind of data set: Antagonist activity at human cloned vasopressin V1a receptor by cell based beta lactamase assay. Type of data set: functional.
Vasopressin V1a receptor, sequence (P37288 whole entry): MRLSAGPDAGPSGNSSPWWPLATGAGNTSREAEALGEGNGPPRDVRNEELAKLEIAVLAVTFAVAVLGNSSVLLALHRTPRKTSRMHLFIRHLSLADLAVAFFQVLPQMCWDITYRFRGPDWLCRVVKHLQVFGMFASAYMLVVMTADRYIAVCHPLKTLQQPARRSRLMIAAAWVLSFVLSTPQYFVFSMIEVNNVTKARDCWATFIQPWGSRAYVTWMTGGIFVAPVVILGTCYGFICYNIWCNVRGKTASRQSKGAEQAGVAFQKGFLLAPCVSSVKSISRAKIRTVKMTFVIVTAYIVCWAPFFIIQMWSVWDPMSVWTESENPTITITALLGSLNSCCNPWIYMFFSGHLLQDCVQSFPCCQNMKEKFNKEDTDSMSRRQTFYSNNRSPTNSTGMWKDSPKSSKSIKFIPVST
Data set [2] is described as follows: Oral bioavailability in dog at 0.2 mg/kg, po. It counts as ADME, organism-based, Canis lupus familiaris. The settings on record: in vivo. The gist of the method: (§1)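 Oral bioavailability from oral dosing of a suspension of fully crystalline material, at 2 mg/Kg in rat and 0.2 mg/Kg in dog, calculated by comparison with iv pharmacokinetic data.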
Data set [3] can be described thus: Clearance in dog at 0.2 mg/kg, po. It counts as ADME, organism-based, Canis lupus familiaris. More on the design: dose 0.2 mg/kg, route oral. Conditions: in vivo. The gist of the method: (§2)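 Pharmacokinetic parameters from oral dosing of a suspension of fully crystalline material, at 2 mg/Kg in rat and 0.2 mg/Kg in dog.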
Data set [4] is described as follows: Half life in dog at 0.2 mg/kg, po. Type of data set: ADME, organism-based, Canis lupus familiaris. Also noted: dose 0.2 mg/kg, route oral. The settings on record: in vivo. An outline of the steps:
as §2

The target of a further data set is Substance-P receptor (Homo sapiens, UniProt P25103). Nature of the data set: Binding affinity to NK1 receptor.
Substance-P receptor, sequence (P25103 whole entry): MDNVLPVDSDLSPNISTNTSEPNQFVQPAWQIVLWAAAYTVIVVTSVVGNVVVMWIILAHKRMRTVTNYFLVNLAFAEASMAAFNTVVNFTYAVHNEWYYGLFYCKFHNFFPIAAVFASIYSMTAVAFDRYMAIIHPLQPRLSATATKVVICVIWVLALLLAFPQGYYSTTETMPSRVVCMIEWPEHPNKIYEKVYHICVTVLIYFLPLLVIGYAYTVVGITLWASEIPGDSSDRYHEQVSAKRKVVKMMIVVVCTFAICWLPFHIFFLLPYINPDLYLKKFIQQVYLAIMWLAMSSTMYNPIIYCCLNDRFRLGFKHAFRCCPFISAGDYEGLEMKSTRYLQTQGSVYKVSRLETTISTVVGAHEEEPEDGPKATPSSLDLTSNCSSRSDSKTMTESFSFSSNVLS
Data set [5] in a line: Clearance in rat at 2 mg/kg, po. Type of data set: ADME, organism-based. The settings on record: in vivo. Also noted: dose 2 mg/kg, route oral. The gist of the method:
as §2

Data set [6] is described as follows: Aqueous solubility at pH 7.5. It counts as physicochemical. The settings on record: buffer. The gist of the method:
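Aqueous solubility was measured on fully crystalline material at pH 7.5.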

Data set [7] in a line: Half life in rat at 2 mg/kg, po. It counts as ADME, organism-based. More on the design: dose 2 mg/kg, route oral. The settings on record: in vivo. The gist of the method: as §2
The test system of a further data set is Canis familiaris. Nature of the data set: Volume of distribution in dog at 0.2 mg/kg, po. It counts as ADME, organism-based, Canis lupus familiaris. The settings on record: in vivo. More on the design: dose 0.2 mg/kg, route oral. The gist of the method:
as §2

In data set [8] the target is Growth hormone secretagogue receptor type 1 (Homo sapiens, UniProt Q92847). Kind of data set: Binding affinity to ghrelin receptor.
Growth hormone secretagogue receptor type 1, sequence (Q92847 whole entry): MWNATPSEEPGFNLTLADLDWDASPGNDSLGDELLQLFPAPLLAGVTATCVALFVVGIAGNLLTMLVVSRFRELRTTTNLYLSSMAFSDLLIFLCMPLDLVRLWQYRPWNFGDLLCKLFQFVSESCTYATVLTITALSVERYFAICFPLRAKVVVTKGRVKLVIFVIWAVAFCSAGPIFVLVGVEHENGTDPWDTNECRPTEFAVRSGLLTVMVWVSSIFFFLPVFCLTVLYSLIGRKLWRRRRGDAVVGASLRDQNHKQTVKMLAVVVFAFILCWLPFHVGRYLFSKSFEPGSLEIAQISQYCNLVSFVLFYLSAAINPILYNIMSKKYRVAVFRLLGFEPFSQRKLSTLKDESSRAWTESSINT
The target in data set [9] is Kappa-type opioid receptor (Homo sapiens, UniProt P41145). Kind of data set: Binding affinity to kappa opioid receptor.
Kappa-type opioid receptor, sequence (P41145 whole entry): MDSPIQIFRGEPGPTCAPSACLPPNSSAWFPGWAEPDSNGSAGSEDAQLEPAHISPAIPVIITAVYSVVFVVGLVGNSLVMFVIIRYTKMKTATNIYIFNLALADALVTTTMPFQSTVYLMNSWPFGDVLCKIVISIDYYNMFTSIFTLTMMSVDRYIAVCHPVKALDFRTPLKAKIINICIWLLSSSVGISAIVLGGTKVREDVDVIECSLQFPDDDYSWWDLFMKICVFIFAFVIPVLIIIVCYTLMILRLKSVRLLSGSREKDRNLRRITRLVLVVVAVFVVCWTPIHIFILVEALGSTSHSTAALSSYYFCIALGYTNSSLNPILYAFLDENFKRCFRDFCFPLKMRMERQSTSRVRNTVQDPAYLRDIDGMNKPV
Data set [10] in a line: Oral bioavailability in rat at 2 mg/kg. Type of data set: ADME, organism-based. The settings on record: in vivo. The gist of the method:
as §1

The test system of data set [11] is Rattus norvegicus. Nature of the data set: Volume of distribution in rat at 2 mg/kg, po. It counts as ADME, organism-based. More on the design: dose 2 mg/kg, route oral. The settings on record: in vivo. The gist of the method:
as §2

Each structure is given as a SMILES string. ≈ marks a conversion by molar mass, not a printed value.

We go through 22 compounds from ChEMBL document CHEMBL1153191, “Triazole oxytocin antagonists: Identification of an aryloxyazetidine replacement for a biaryl substituent” (Bioorg Med Chem Lett, 2010).

Vasopressin V2 receptor, sequence (P30518 whole entry): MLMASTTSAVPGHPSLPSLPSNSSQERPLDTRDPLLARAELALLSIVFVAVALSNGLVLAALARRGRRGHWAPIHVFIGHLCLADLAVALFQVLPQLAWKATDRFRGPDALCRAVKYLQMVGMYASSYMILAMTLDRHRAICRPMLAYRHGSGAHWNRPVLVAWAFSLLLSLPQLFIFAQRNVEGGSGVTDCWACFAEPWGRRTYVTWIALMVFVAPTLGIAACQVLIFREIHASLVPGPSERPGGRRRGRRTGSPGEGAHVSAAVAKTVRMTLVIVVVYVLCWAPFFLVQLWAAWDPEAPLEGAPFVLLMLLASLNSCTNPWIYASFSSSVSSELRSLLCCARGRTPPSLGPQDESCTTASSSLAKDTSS

Turning to `COc1ccc(-n2c(C)nnc2-c2cnc(-c3ccc(F)cc3C)cn2)cn1`, at Vasopressin V2 receptor, the Ki – broadly, a measure of affinity in units of concentration, obtained from inhibition or displacement – is > 10000 nM. In addition, in the data set on Rattus norvegicus [1], the Vd is 4.4 L/kg.

Regarding `COc1ccc(-n2c(C)nnc2N2CC(Oc3ccc(F)cc3Cl)C2)cn1`, the Ki at Vasopressin V2 receptor was > 10000 nM; at Oxytocin receptor, 28.4 nM; at Vasopressin V1a receptor it was 2430 nM. In addition, in the data set with Liver microsomes, the clearance came to 22 µL/min/mg.

Turning to `COCc1nnc(N2CC(Oc3ccc(F)cc3C)C2)n1-c1ccc(OC)nc1`, the Ki at Vasopressin V2 receptor is 1190 nM; on Oxytocin receptor, 18.4 nM; on Vasopressin V1a receptor, 719 nM.

As for `COCc1nnc(N2CC[C@@H](Oc3ccccc3C)C2)n1-c1ccc(OC)nc1`, the Ki at Vasopressin V2 receptor was > 10000 nM; on Oxytocin receptor, 28.5 nM; at Vasopressin V1a receptor, 255 nM.

For `COc1ccc(-n2c(C)nnc2N2CC(Oc3ccccc3Cl)C2)cn1`, the results for the Ki on Vasopressin V2 receptor, at Oxytocin receptor and on Vasopressin V1a receptor were > 10000 nM, 55.1 nM and 1940 nM, respectively.

With `COCc1nnc(N2CC(Oc3ccccc3Cl)C2)n1-c1ccc(OC)nc1`, the Ki on Vasopressin V2 receptor is > 10000 nM; at Oxytocin receptor, 32.5 nM; on Vasopressin V1a receptor it was 1340 nM. The compound also came in with a clearance in the data set with Liver microsomes of 21 µL/min/mg.

For `COc1ccc(-n2c(C)nnc2N2CC[C@@H](Oc3ccc(F)cc3C)C2)cn1`, the Ki was > 10000 nM on Vasopressin V2 receptor, 31.8 nM at Oxytocin receptor and 941 nM on Vasopressin V1a receptor. For the same compound, the clearance in the data set with Liver microsomes was 95 µL/min/mg.

With `COc1ccc(-n2c(C)nnc2N2CCC(Oc3ccccc3)CC2)cn1`, the Ki at Vasopressin V2 receptor was > 10000 nM; at Oxytocin receptor it was 114 nM; at Vasopressin V1a receptor, 127 nM.

As for `COc1ccc(-n2c(C)nnc2N2CCC(Oc3ccccc3C)CC2)cn1`, the Ki was > 10000 nM on Vasopressin V2 receptor, 5.4 nM at Oxytocin receptor and 21.6 nM on Vasopressin V1a receptor.

For the compound `COc1ccc(-n2c(C)nnc2N2CCC(Oc3ccc(F)cc3C)CC2)cn1`, the Ki was > 10000 nM at Vasopressin V2 receptor and 111 nM at Vasopressin V1a receptor. This compound returned a clearance with Liver microsomes of 23 µL/min/mg.

`COCc1nnc(N2CCC(Oc3ccccc3C)CC2)n1-c1ccc(OC)nc1`: the Ki is > 10000 nM at Vasopressin V2 receptor, 2.2 nM at Oxytocin receptor and 24.4 nM on Vasopressin V1a receptor.

Take `COc1ccc(-n2c(C)nnc2N2CC[C@@H](Oc3ccccc3C)C2)cn1`: the Ki on Vasopressin V2 receptor is > 10000 nM; on Oxytocin receptor, 35.9 nM; at Vasopressin V1a receptor it was 734 nM. In the data set on Liver microsomes, this compound had a clearance of 32 µL/min/mg.

Consider `COCc1nnc(N2CC[C@@H](Oc3ccc(F)cc3C)C2)n1-c1ccc(OC)nc1`, for which the Ki at Vasopressin V2 receptor was > 10000 nM; on Oxytocin receptor, 17.9 nM; on Vasopressin V1a receptor, 586 nM. Moreover, the clearance in the data set on Liver microsomes is > 440 µL/min/mg.

Regarding `COCc1nnc(N2CC[C@H](Oc3ccccc3C)C2)n1-c1ccc(OC)nc1`, the results for the Ki on Vasopressin V2 receptor, on Oxytocin receptor and on Vasopressin V1a receptor were > 10000 nM, 207 nM and 522 nM, respectively.

For `COc1ccc(-n2c(C)nnc2N2CC(Oc3ccccc3)C2)cn1`, the Ki at Vasopressin V2 receptor is > 10000 nM; at Oxytocin receptor, 304 nM; on Vasopressin V1a receptor, > 10000 nM. The clearance in the data set with Liver microsomes is < 7 µL/min/mg.

Consider `COc1ccc(-n2c(C)nnc2N2CC(Oc3ccc(F)cc3C)C2)cn1`, for which the Ki on Vasopressin V2 receptor is > 10000 nM; at Oxytocin receptor, 17.5 nM; at Vasopressin V1a receptor, 608 nM.

Regarding `COCc1nnc(N2CC(Oc3ccc(F)cc3Cl)C2)n1-c1ccc(OC)nc1`, the bioavailability (in general, the share of a dose that reaches the circulation, judged against a reference dose that is usually intravenous) in data set [2] was 81%; in data set [10], 62%. The apparent clearance CL/F (commonly clearance divided by bioavailability, as obtained after extravascular dosing) in data set [3] was determined as 8 mL/min/kg; in data set [5], 36 mL/min/kg. Besides, the results for the half-life in [4] and in data set [7] were 1.9 h and 0.9 h, respectively. Further, the Ki on Vasopressin V2 receptor was > 10000 nM; on Substance-P receptor, 6500 nM; on Oxytocin receptor, 9.5 nM; in [8] it was 4400 nM; in data set [9], 3000 nM; on Vasopressin V1a receptor, 1120 nM. In addition, the clearance in the data set on Liver microsomes worked out at 10 µL/min/mg. In addition, the solubility (usually the concentration that dissolves in the medium under given conditions) in data set [6] was found to be 59 µg/mL (≈ 141 µM). The Vd turned out to be 1.3 L/kg in the data set on Canis familiaris and 2.5 L/kg with Rattus norvegicus [11].

In the case of `COc1ccc(-n2c(C)nnc2N2CCC(Oc3cccc(F)c3C)CC2)cn1`, the Ki on Vasopressin V2 receptor is > 10000 nM; on Oxytocin receptor it was 2.6 nM. The clearance in the data set with Liver microsomes amounted to 24 µL/min/mg.

Regarding `COc1ccc(-n2c(C)nnc2N2CC(Oc3cc(F)ccc3C)C2)cn1`, the Ki on Vasopressin V2 receptor was 2770 nM; on Oxytocin receptor it was 40 nM; on Vasopressin V1a receptor, 1680 nM.

Take `COc1ccc(-n2c(C)nnc2N2CC[C@@H](Oc3ccccc3)C2)cn1`: the Ki is > 10000 nM at Vasopressin V2 receptor, 170 nM on Oxytocin receptor and 1840 nM on Vasopressin V1a receptor.

On to `COc1ccc(-n2c(C)nnc2N2CCC(Oc3cc(F)cc(F)c3C)CC2)cn1`, for which the Ki is > 10000 nM on Vasopressin V2 receptor, 0.4 nM on Oxytocin receptor and 175 nM at Vasopressin V1a receptor.

Regarding `COCc1nnc(N2CC[C@@H](Oc3cc(F)cc(F)c3C)C2)n1-c1ccc(OC)nc1`, the results for the Ki on Vasopressin V2 receptor, at Oxytocin receptor and at Vasopressin V1a receptor were > 10000 nM, 5.8 nM and 1000 nM, respectively. Moreover, the clearance with Liver microsomes turned out to be 107 µL/min/mg.
